Measured values: ChEMBL document CHEMBL1135162, “Synthesis and evaluation of N-substituted 1,4-oxazepanyl Sordaricins as selective fungal EF-2 inhibitors” (2002)
In brackets after ≈: the same amount, converted by molar mass.

Key:
Type in all cases: functional
Candida albicans [1] = assay: Tested for in vitro antifungal activity against Candida albicans ATCC 64550
Procedure, shortened: (§1)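 Microplate growth assay in RPMI1640 medium buffered at pH 7.0, incubated at 35 °C. MIC is the lowest test-compound concentration that inhibits fungal growth by 80%.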

Candida parapsilosis = assay: Tested for in vitro antifungal activity against Candida parapsilosis ATCC 90018; settings: Lodderomyces parapsilosis; procedure, shortened: as §1
Candida albicans [2] = assay: Tested for in vitro antifungal activity against Candida albicans SANK51486; procedure, shortened: as §1
Candida albicans [3] = assay: Tested for in vitro antifungal activity against Candida albicans TIMM3164; procedure, shortened: as §1
Candida tropicalis = assay: Tested for in vitro antifungal activity against Candida tropicalis ATCC750; procedure, shortened: as §1
Candida albicans [4] = assay: Tested for in vitro antifungal activity against Candida albicans ATCC 24433 in the presence of horse serum (20%)
Procedure, shortened: (§2)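 RPMI1640 medium buffered at pH 7.0, with 20% horse serum added for the incubation. Microplates incubated at 35 °C. MIC is the lowest concentration giving 80% inhibition of fungal growth.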

Aspergillus fumigatus = assay: Tested for in vitro antifungal activity against Aspergillus fumigatus ATCC 26430
Procedure, shortened: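 Mould grown in microplates in RPMI1640 buffered at pH 7.0, incubated at 30 °C. MIC is the lowest test-compound concentration that inhibits growth by 80%.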

Nakaseomyces glabratus = assay: Tested for in vitro antifungal activity against Candida glabrata ATCC 90030; procedure, shortened: as §1
Candida albicans [5] = assay: Tested for in vitro antifungal activity against Candida albicans ATCC 24433; procedure, shortened: as §1
Cryptococcus neoformans = assay: Tested for in vitro antifungal activity against Cryptococcus neoformans TIMM1855
Procedure, shortened: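 Yeast grown in microplates in yeast nitrogen base buffered at pH 7.0, incubated at 35 °C. MIC is the lowest concentration inhibiting growth by 80%.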

Candida albicans [6] = assay: Tested for in vitro antifungal activity against Candida albicans SANK51486 in the presence of horse serum (20%); procedure, shortened: as §2

| MIC (Candida albicans [1]) | MIC (Candida parapsilosis) | MIC (Candida albicans [2]) | MIC (Candida albicans [3]) | MIC (Candida tropicalis) | MIC (Candida albicans [4]) | MIC (Aspergillus fumigatus) | MIC (Nakaseomyces glabratus) | MIC (Candida albicans [5]) | MIC (Cryptococcus neoformans) | MIC (Candida albicans [6]) | SMILES |
| --- | --- | --- | --- | --- | --- | --- | --- | --- | --- | --- | --- |
| 0.125 µg/mL (≈ 0.29 µM) | > 8 µg/mL | ≤ 0.016 µg/mL | 0.063 µg/mL (≈ 0.146 µM) | 2 µg/mL (≈ 4.64 µM) | 8 µg/mL | > 8 µg/mL | 0.031 µg/mL (≈ 0.072 µM) | 0.031 µg/mL (≈ 0.072 µM) | > 8 µg/mL | 4 µg/mL | CC(C)C1=CC2CC3(C=O)[C@@H]4CC[C@@H](C)[C@H]4CC2(CSC2CCCCC2)C13C(=O)O (stereo partly specified) |
| ≤ 0.063 µg/mL | > 32 µg/mL | ≤ 0.063 µg/mL | 0.125 µg/mL (≈ 0.221 µM) | 0.25 µg/mL (≈ 0.442 µM) | 1 µg/mL | > 32 µg/mL | 0.5 µg/mL (≈ 0.884 µM) | ≤ 0.063 µg/mL | 4 µg/mL (≈ 7.07 µM) | 0.5 µg/mL | CO[C@H]1CN(Cc2ccccc2)C[C@H](OCC23C[C@@H]4[C@H](C)CC[C@H]4C4(C=O)CC2C=C(C(C)C)C34C(=O)O)O[C@@H]1C (stereo partly specified) |
| ≤ 0.063 µg/mL | > 32 µg/mL | ≤ 0.063 µg/mL | ≤ 0.063 µg/mL | 0.5 µg/mL (≈ 0.833 µM) | 8 µg/mL | > 32 µg/mL | 1 µg/mL (≈ 1.67 µM) | ≤ 0.063 µg/mL | 4 µg/mL (≈ 6.66 µM) | 4 µg/mL | CO[C@H]1CN(Cc2ccc(Cl)cc2)C[C@H](OCC23C[C@@H]4[C@H](C)CC[C@H]4C4(C=O)CC2C=C(C(C)C)C34C(=O)O)O[C@@H]1C (stereo partly specified) |
| 0.031 µg/mL (≈ 0.0563 µM) | 16 µg/mL (≈ 29.1 µM) | 0.016 µg/mL (≈ 0.0291 µM) | 0.031 µg/mL (≈ 0.0563 µM) | 0.25 µg/mL (≈ 0.454 µM) | 0.5 µg/mL | > 16 µg/mL | 0.125 µg/mL (≈ 0.227 µM) | 0.031 µg/mL (≈ 0.0563 µM) | 0.125 µg/mL (≈ 0.227 µM) | 0.5 µg/mL | C=C(Cl)CN1C[C@H](OCC23C[C@@H]4[C@H](C)CC[C@H]4C4(C=O)CC2C=C(C(C)C)C34C(=O)O)O[C@H](C)[C@@H](OC)C1 (stereo partly specified) |
| 0.063 µg/mL (≈ 0.107 µM) | > 16 µg/mL | ≤ 0.031 µg/mL | 0.063 µg/mL (≈ 0.107 µM) | 0.5 µg/mL (≈ 0.846 µM) | 2 µg/mL | > 16 µg/mL | 2 µg/mL (≈ 3.39 µM) | 0.063 µg/mL (≈ 0.107 µM) | 8 µg/mL (≈ 13.5 µM) | 1 µg/mL | CO[C@H]1CN(Cc2ccc(C#N)cc2)C[C@H](OCC23C[C@@H]4[C@H](C)CC[C@H]4C4(C=O)CC2C=C(C(C)C)C34C(=O)O)O[C@@H]1C (stereo partly specified) |
| 0.031 µg/mL (≈ 0.0585 µM) | > 16 µg/mL | 0.016 µg/mL (≈ 0.0302 µM) | 0.031 µg/mL (≈ 0.0585 µM) | 0.125 µg/mL (≈ 0.236 µM) | 0.5 µg/mL | > 16 µg/mL | 0.25 µg/mL (≈ 0.472 µM) | 0.031 µg/mL (≈ 0.0585 µM) | 0.25 µg/mL (≈ 0.472 µM) | 0.25 µg/mL | C=C(C)CN1C[C@H](OCC23C[C@@H]4[C@H](C)CC[C@H]4C4(C=O)CC2C=C(C(C)C)C34C(=O)O)O[C@H](C)[C@@H](OC)C1 (stereo partly specified) |
| 0.125 µg/mL (≈ 0.204 µM) | > 16 µg/mL | ≤ 0.031 µg/mL | 0.063 µg/mL (≈ 0.103 µM) | 0.5 µg/mL (≈ 0.817 µM) | 4 µg/mL | > 16 µg/mL | 2 µg/mL (≈ 3.27 µM) | 0.063 µg/mL (≈ 0.103 µM) | > 16 µg/mL | 2 µg/mL | CO[C@H]1CN(Cc2ccc(SC)cc2)C[C@H](OCC23C[C@@H]4[C@H](C)CC[C@H]4C4(C=O)CC2C=C(C(C)C)C34C(=O)O)O[C@@H]1C (stereo partly specified) |
| 0.031 µg/mL (≈ 0.0508 µM) | > 16 µg/mL | 0.016 µg/mL (≈ 0.0262 µM) | 0.031 µg/mL (≈ 0.0508 µM) | 0.25 µg/mL (≈ 0.41 µM) | 1 µg/mL | > 16 µg/mL | 0.5 µg/mL (≈ 0.82 µM) | 0.031 µg/mL (≈ 0.0508 µM) | 2 µg/mL (≈ 3.28 µM) | 0.5 µg/mL | CO[C@H]1CN(Cc2ccc3c(c2)OCO3)C[C@H](OCC23C[C@@H]4[C@H](C)CC[C@H]4C4(C=O)CC2C=C(C(C)C)C34C(=O)O)O[C@@H]1C (stereo partly specified) |
| ≤ 0.063 µg/mL | > 32 µg/mL | ≤ 0.063 µg/mL | ≤ 0.063 µg/mL | 0.25 µg/mL (≈ 0.42 µM) | 1 µg/mL | > 32 µg/mL | 0.25 µg/mL (≈ 0.42 µM) | ≤ 0.063 µg/mL | 2 µg/mL (≈ 3.36 µM) | 0.5 µg/mL | COc1ccc(CN2C[C@H](OCC34C[C@@H]5[C@H](C)CC[C@H]5C5(C=O)CC3C=C(C(C)C)C45C(=O)O)O[C@H](C)[C@@H](OC)C2)cc1 (stereo partly specified) |
| 1 µg/mL (≈ 1.58 µM) | > 32 µg/mL | 0.25 µg/mL (≈ 0.394 µM) | 0.5 µg/mL (≈ 0.789 µM) | 2 µg/mL (≈ 3.16 µM) | 32 µg/mL | > 32 µg/mL | 8 µg/mL (≈ 12.6 µM) | 0.5 µg/mL (≈ 0.789 µM) | > 32 µg/mL | 16 µg/mL | CO[C@H]1CN(Cc2ccc(C(F)(F)F)cc2)C[C@H](OCC23C[C@@H]4[C@H](C)CC[C@H]4C4(C=O)CC2C=C(C(C)C)C34C(=O)O)O[C@@H]1C (stereo partly specified) |
| ≤ 0.031 µg/mL | > 16 µg/mL | ≤ 0.031 µg/mL | ≤ 0.031 µg/mL | 0.25 µg/mL (≈ 0.456 µM) | 0.5 µg/mL | > 16 µg/mL | 0.5 µg/mL (≈ 0.913 µM) | ≤ 0.031 µg/mL | 0.25 µg/mL (≈ 0.456 µM) | 0.5 µg/mL | C=C(CF)CN1C[C@H](OCC23C[C@@H]4[C@H](C)CC[C@H]4C4(C=O)CC2C=C(C(C)C)C34C(=O)O)O[C@H](C)[C@@H](OC)C1 (stereo partly specified) |
